Test results: ChEMBL document CHEMBL5649170, “Sustained microglial depletion with CSF1R inhibitor impairs parenchymal plaque development in an Alzheimer's disease model” (Nat Commun, 2019)
pIC50: −log10 of the molar value. Active and inactive are the calls of the source. No cut-off for these calls is given here.

Columns and labels:
[1] = biological target: RAC-alpha serine/threonine-protein kinase (Homo sapiens, UniProt P31749); assay: Inhibition of AKT1 (unknown origin)
[2] = biological target: Tyrosine-protein kinase BTK (Homo sapiens, UniProt Q06187); assay: Inhibition of BTK (unknown origin)
Chain of Tyrosine-protein kinase BTK (Q06187 whole entry): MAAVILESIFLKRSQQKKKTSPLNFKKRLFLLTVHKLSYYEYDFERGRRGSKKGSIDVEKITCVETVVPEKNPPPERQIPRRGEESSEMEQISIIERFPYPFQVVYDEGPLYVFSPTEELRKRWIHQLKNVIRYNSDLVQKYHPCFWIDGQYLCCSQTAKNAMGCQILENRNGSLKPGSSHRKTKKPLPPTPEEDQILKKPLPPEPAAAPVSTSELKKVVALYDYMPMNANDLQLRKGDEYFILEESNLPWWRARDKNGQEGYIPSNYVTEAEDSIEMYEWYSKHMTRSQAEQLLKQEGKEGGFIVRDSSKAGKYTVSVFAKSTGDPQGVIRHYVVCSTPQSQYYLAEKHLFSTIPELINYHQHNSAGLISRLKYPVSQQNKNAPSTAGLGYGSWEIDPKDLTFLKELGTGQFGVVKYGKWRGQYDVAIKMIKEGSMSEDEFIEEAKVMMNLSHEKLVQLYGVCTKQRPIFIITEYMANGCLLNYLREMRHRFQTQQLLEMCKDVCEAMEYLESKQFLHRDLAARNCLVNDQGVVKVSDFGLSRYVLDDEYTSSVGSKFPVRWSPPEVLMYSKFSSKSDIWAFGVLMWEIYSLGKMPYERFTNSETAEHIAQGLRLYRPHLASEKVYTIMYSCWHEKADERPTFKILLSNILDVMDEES

[3] = biological target: Tyrosine-protein kinase HCK (Homo sapiens, UniProt P08631); assay: Inhibition of HCK (unknown origin)
Chain of Tyrosine-protein kinase HCK (P08631 whole entry): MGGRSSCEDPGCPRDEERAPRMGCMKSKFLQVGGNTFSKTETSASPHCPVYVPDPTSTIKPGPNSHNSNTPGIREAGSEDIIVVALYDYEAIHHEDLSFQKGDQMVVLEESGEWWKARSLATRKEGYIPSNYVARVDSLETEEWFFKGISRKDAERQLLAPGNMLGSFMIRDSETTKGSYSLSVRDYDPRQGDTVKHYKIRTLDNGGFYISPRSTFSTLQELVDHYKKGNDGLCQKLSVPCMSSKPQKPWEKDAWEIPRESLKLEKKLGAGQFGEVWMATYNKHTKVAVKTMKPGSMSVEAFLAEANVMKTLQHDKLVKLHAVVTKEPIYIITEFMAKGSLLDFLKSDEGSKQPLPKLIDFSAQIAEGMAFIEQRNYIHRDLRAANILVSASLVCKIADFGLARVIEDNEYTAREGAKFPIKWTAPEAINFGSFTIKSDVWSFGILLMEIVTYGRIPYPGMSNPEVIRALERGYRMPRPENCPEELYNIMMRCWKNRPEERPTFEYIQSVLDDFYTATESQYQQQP

[4] = biological target: Serine/threonine-protein kinase PAK 4 (Homo sapiens, UniProt O96013); assay: Inhibition of PAK4 (unknown origin)
Chain of Serine/threonine-protein kinase PAK 4 (O96013 whole entry): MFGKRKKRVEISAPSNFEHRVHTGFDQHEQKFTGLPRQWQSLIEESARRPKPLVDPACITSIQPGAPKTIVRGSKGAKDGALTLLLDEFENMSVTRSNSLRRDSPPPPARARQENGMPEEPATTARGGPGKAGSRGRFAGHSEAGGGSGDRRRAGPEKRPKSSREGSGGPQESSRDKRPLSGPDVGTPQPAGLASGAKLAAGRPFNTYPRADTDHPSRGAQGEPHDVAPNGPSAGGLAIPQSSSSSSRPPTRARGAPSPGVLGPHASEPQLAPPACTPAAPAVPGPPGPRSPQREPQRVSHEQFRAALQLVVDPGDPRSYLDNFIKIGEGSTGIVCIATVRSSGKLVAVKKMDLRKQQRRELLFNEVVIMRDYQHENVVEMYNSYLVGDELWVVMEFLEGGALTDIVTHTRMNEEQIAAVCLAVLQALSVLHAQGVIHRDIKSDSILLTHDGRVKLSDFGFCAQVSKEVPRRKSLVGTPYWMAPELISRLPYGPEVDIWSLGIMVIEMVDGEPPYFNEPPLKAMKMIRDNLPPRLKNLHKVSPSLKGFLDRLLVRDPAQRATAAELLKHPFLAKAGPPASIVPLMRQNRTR

[5] = biological target: Platelet-derived growth factor receptor alpha (Homo sapiens, UniProt P16234); assay: Inhibition of PDGFRA (unknown origin)
[6] = biological target: PI3-kinase p110-alpha/p85-alpha (Homo sapiens, UniProt P42336); assay: Inhibition of PIK3CA/PIK3R1 (unknown origin); format: protein-complex assay
Chain of PI3-kinase p110-alpha/p85-alpha (P27986 whole entry): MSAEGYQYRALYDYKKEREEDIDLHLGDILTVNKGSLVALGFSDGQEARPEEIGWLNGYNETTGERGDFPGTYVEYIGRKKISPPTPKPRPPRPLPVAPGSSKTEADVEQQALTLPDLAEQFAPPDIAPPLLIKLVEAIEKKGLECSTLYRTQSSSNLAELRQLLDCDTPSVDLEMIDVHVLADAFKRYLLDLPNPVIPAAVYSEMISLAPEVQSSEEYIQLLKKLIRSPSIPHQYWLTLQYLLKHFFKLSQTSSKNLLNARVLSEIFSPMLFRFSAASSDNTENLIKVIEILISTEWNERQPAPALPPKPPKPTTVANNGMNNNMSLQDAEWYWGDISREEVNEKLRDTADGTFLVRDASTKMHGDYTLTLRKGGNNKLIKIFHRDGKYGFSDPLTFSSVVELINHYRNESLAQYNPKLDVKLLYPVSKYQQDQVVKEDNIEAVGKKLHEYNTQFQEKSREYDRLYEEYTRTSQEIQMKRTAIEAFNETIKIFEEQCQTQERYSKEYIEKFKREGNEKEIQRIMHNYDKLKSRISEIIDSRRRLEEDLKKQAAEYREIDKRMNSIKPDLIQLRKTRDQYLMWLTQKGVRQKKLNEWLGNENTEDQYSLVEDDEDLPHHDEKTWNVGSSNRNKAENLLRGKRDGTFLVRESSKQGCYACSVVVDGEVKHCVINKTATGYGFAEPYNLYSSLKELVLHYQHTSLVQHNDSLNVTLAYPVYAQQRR
Chain of PI3-kinase p110-alpha/p85-alpha (P42336 whole entry): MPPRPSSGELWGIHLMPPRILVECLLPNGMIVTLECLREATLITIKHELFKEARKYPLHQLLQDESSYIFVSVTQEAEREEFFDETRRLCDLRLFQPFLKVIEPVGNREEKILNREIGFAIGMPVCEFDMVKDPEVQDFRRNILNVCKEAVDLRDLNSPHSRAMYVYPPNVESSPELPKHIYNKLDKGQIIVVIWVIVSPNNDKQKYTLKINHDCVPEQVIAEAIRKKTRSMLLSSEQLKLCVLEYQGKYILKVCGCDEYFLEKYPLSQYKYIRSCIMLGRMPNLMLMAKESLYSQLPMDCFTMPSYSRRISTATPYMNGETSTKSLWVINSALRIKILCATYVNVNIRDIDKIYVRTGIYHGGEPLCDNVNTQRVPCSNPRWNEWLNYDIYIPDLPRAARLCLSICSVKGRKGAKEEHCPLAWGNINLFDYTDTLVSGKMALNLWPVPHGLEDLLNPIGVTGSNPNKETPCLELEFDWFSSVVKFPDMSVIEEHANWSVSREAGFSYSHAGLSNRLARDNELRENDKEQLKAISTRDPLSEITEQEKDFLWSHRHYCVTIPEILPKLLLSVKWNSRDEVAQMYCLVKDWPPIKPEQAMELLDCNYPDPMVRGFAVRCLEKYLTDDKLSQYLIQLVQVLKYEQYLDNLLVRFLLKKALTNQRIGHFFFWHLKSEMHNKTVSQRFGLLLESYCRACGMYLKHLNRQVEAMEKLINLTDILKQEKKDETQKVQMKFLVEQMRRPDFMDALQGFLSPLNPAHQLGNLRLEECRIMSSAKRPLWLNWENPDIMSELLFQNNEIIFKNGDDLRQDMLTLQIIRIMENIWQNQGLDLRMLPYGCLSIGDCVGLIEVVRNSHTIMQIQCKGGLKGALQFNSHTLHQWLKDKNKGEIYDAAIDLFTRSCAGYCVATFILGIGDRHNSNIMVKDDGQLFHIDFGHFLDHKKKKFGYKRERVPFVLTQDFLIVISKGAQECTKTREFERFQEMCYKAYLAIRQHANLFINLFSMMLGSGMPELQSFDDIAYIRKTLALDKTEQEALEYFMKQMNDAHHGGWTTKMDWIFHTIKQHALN

[7] = biological target: cGMP-dependent protein kinase 2 (Homo sapiens, UniProt Q13237); assay: Inhibition of PRKG2 (unknown origin)
[8] = biological target: Testis-specific serine/threonine-protein kinase 2 (Homo sapiens, UniProt Q96PF2); assay: Inhibition of STK22B (unknown origin)
Chain of Testis-specific serine/threonine-protein kinase 2 (Q96PF2 whole entry): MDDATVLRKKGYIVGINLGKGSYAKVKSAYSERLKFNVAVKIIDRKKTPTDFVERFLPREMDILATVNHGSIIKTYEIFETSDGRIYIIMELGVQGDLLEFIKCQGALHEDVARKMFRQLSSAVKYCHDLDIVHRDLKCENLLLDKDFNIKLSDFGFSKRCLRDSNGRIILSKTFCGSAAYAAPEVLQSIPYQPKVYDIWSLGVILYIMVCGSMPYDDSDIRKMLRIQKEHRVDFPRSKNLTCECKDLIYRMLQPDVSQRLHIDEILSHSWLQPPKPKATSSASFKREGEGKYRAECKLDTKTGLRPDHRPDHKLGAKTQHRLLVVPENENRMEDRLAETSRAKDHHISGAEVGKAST

[9] = Volume of distribution at steady state in monkey at 1.35 mg/kg, iv administered as single dose; format: ADME, organism-based, Macaca mulatta; settings: rhesus monkey, in vivo, read-out: Vdss
Mus musculus [10] = assay: Effect on circulating leukocytes in wildtype mouse assessed as percentage of CD45+/PI- cells expressing CD11b at 1200 ppm administered as rodent chow for 10 to 24 weeks (reference value: 6.22 to 25.7 %); format: functional; settings: route po, time 10-24 weeks
[11] = Toxicity in wildtype mouse assessed as total number of arm entries at 1200 ppm administered as rodent chow for 10 to 24 weeks by Y-maze test (reference value: 14 to 35); settings: in vivo, po, time 10-24 weeks
Mus musculus [12] = assay: Antialzheimer activity in 5XFAD mouse assessed as average plaque volume in retro spinal cortex at 1200 ppm administered as rodent chow starting from 1.5 months and measured after 7 months by Thio-S staining based confocal microscopic analysis (reference value: 1174.18 to 2460.96 microm3); format: functional; settings: route po, time 5.5 months, 4015 h
Mus musculus [13] = assay: Antialzheimer activity in 5XFAD mouse assessed as amyloidbeta42 level in detergent insoluble cortex fraction measured per microgram protein at 1200 ppm administered as rodent chow starting from 1.5 months and measured after 4 months by ELISA (reference value: 184693 to 3485624 pg); format: functional; settings: route po, time 2.5 months, 1825 h
In short: (§1)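 PLX5622 at 1200 ppm in chow given to 5xFAD mice from 1.5 months to 4 or 7 months of age; cortex and thalamus homogenized in TPER (detergent-soluble), pellets re-homogenized in 70% formic acid and spun 100,000 g, 1 h, 4 °C (insoluble); protein by Bradford/Lowry; Aβ species measured by Meso Scale electrochemiluminescence immunoassay, normalized to protein; n = 7–8 per group at 7 months.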

Mus musculus [14] = assay: Antialzheimer activity in 5XFAD mouse assessed as amyloidbeta40 level in detergent soluble thalamus fraction measured per microgram protein at 1200 ppm administered as rodent chow starting from 1.5 months and measured after 7 months by ELISA (reference value: 0 to 0.047 pg); format: functional; settings: route po, time 5.5 months, 4015 h; in short: as §1
Mus musculus [15] = assay: Antialzheimer activity in 5XFAD mouse assessed as microglial elimination in thalamus at 1200 ppm administered as rodent chow for 10 weeks by Thio-S staining based confocal microscopic analysis; format: functional, organism-based; settings: route po
In short: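 1.5-month-old 5xFAD mice fed 1200 ppm PLX5622 chow for 10 weeks; free-floating sections stained with Thio-S and immunolabeled for IBA1 (5% normal serum/0.2% Triton X-100 block, 60 min); confocal imaging of cortex and thalamus to assess remaining microglia.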

Mus musculus [16] = assay: Antialzheimer activity in 5XFAD mouse assessed as average diameter of claudin-5 blood vessels in Thio-S negative retro spinal cortex at 1200 ppm administered as rodent chow starting from 1.5 months and measured after 4 months by immunolabeling analysis; format: functional; settings: route po, time 2.5 months, 1825 h
[17] = Effect on Csf1r RPKM gene expression in wild type mouse hippocampus at 1200 ppm administered as rodent chow starting from 1.5 months and measured after 7 months by RNA-Seq analysis (reference value: 18.240 to 20.004 RPKM); format: functional; settings: route po, time 5.5 months, 4015 h
[18] = Effect on Cst7 gene expression in 5XFAD mouse cortex at 1200 ppm administered as rodent chow starting from 1.5 months and measured after 7 months by RNA-Seq analysis (reference value: 9.853 to 27.586 RPKM); format: functional; settings: route po, time 5.5 months, 4015 h
[19] = Effect on Ctsd gene expression in wild type mouse thalamus at 1200 ppm administered as rodent chow starting from 1.5 months and measured after 7 months by RNA-Seq analysis (reference value: 123.974 to 159.747 RPKM); format: functional; settings: route po, time 5.5 months, 4015 h
[20] = Effect on Nrg3 gene expression in wildtype mouse hippocampus assessed as percent change in Reads Per kilo base per Million mapped reads at 1200 ppm administered as rodent chow starting from 1.5 months and measured after 7 months by RNA-Seq analysis (reference value: 84.058 to 111.732 %); format: functional; settings: route po, time 5.5 months, 4015 h
Mus musculus [21] = assay: Prevention of immune pathway related gene upregulation in 5XFAD mouse hippocampus assessed as percent change in Reads Per kilo base per Million mapped reads at 1200 ppm administered as rodent chow starting from 1.5 months and measured after 7 months by GO enrichment analysis; format: functional, tissue-based; settings: route po, time 5.5 months
Mus musculus [22] = assay: Antialzheimer activity in 5XFAD mouse assessed as appearance of CAA in […] cortex at 600 ppm administered as rodent chow starting from 1.5 months and measured after 5 months by immunolabeling based confocal microscopic analysis; format: functional, organism-based; settings: route po, time 3.5 months
In short: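 5xFAD mice fed PLX3397 at 600 ppm in AIN-76A chow from 1.5 to 5 months of age; brain sections stained with Thio-S and immunolabeled for IBA1, imaged by confocal microscopy for vascular Thio-S deposits.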

[23] = Drug concentration in 5XFAD mouse plasma at 600 ppm administered as rodent chow starting from 1.5 months and measured after 5 months; format: ADME, cell-free; settings: route po, time 3.5 months
In short: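 WT or 5xFAD mice were fed PLX3397 in AIN-76A chow at 600 ppm or 75 ppm from 1.5 to 5 months of age. Terminal brain and plasma drug concentrations were determined at study end.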

Chain of RAC-alpha serine/threonine-protein kinase (P31749 whole entry): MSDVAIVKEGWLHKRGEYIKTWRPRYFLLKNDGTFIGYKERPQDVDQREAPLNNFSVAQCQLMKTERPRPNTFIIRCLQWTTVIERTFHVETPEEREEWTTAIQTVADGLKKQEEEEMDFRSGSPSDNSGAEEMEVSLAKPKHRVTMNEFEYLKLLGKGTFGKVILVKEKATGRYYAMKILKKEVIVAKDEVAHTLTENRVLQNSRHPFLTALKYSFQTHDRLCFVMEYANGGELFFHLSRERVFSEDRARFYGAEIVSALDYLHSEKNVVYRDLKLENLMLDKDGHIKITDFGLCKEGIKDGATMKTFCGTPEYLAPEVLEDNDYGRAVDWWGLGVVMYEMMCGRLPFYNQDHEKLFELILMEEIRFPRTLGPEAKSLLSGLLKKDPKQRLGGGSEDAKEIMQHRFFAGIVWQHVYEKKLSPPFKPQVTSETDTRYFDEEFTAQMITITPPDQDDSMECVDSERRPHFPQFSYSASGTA

COc1ncc(F)cc1CNc1ccc(Cc2c[nH]c3ncc(C)cc23)c(F)n1 [PLX-5622]
pIC50 [1]: < 6.00
pIC50 [2]: < 6.00
pIC50 [3]: < 6.00
pIC50 [4]: < 6.00
pIC50 [5]: < 6.00
pIC50 [6]: < 6.00
pIC50 [7]: < 6.00
pIC50 [8]: < 6.00
Vd [9]: 1.6 L/kg
Activity (Mus musculus [10]): 18.9%
Activity [11]: 14
Activity (Mus musculus [12]): 622.98 um3
Activity (Mus musculus [13]): 14098.06 pg
Activity (Mus musculus [14]): 0 pg
Activity (Mus musculus [15]): inactive
Activity (Mus musculus [16]): 1.786 um
Activity [17]: 0.238 RPKM
Activity [18]: 0.887 RPKM
Activity [19]: 100.931 RPKM
Activity [20]: 59.872%
Activity (Mus musculus [21]): Active

FC(F)(F)c1ccc(CNc2ccc(Cc3c[nH]c4ncc(Cl)cc34)cn2)cn1 [PEXIDARTINIB]
Activity (Mus musculus [22]): Active
concentration at 2555 h [23]: 158 µM
